PGC1a acetyl up = raises PGC1a acetylation signal in U2OS cells. U2OS PGC1a acetylation AlphaScreen, overnight. activation, % at 15.6 µM. 0.21% of 350,000 active. AID 651723;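 active = every replicate reaching activation of at least 50%, whatever the mean replicate activation; inconclusive = replicates that disagree or another doubt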;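 note: hits raise the AlphaScreen acetylation signal above neutral controls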
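System: Flag-PGC1a/GCN5 U2OS cells | Quantity: 7000 cells/well | Times: Overnight compound treatment, 37 °C | Measured by: AlphaScreen proximity luminescence, anti-acetyl-lysine antibody | Dosing: One concentration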
G6PC hep suppr = hepatocyte G6PC expression change via PGC-1a acetylation activation | primary mouse hepatocytes, G6PC mRNA qPCR, forskolin | 240 tested, under 10 active | shares compounds with PGC1a acetyl up | G6PC suppression (normalized activity, % of positive control; higher = more suppression), % at 26 µM;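 active = dose curves showing G6PC suppression whose half-maximal dose is at most twice the top valid dose; inconclusive = flat curves with moderate negative activity, or unreliable fits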;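 note: G6PC expression relative to GAPDH housekeeping gene as delta delta Ct; 0% = median of neutral control wells and 100% = median of positive control wells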
Hep PCK1 suppr = hepatocyte PCK1 expression change via PGC-1a acetylation activation | AID 743465 | 230 tested, under 10 active | PCK1 expression decrease, unspecified at 26 µM | shares compounds with PGC1a acetyl up | primary mouse hepatocytes, PCK1 mRNA qPCR, forskolin-stimulated;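 active = compounds lowering PCK1 expression whose fitted half-maximal concentration is at most twice the top tested dose; inconclusive = flat fit with moderate opposite-direction effect, or poor fit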;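 note: values are delta delta Ct of PCK1 relative to GAPDH; higher delta delta Ct means lower PCK1 expression so positive values indicate hits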
PGC1a hep suppr = hepatocyte PGC-1a expression change via PGC-1a acetylation activation; primary mouse hepatocytes, PGC-1a mRNA qPCR, forskolin; top dose 26 µM; shares compounds with PGC1a acetyl up; 240 tested, under 10 active; AID 743467; max activity (PGC-1a expression decrease), %;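 active = compound lowering PGC-1a expression with fitted half-maximal concentration at most twice its top tested dose; inconclusive = flat curve with moderate opposite-direction effect, or poor fit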;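 note: 0% = neutral control wells median and 100% = positive control wells median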
An asterisk follows results filed as active; ? = inconclusive; / = no result given; [ ] = dose if it differs, or a comment. A selection follows.

SMILES	PGC1a acetyl up	G6PC hep suppr	Hep PCK1 suppr	PGC1a hep suppr
CCOC(=O)CN1C(=N)N(c2nc(NC(C)C)nc(OC)n2)CC1=O	-44.6	/	/	/
CC(C)[C@H](C)NC(=O)N(C)C[C@H]1OCc2ccccc2-c2c(n(C)c3ccccc23)C(=O)N([C@H](C)CO)C[C@H]1C	59.2*	3.1	5.55	59.4
O=C(Nc1ccccc1-c1ccccc1)NC1CC2CCCC(C1)N2Cc1ccc(F)cc1 (configuration not stated)	-42.2	/	/	/
O=C(C[C@@H]1C=C[C@@H](NC(=O)Nc2ccc(F)cc2)[C@@H](CO)O1)NCCN1CCCC1	-47.9	/	/	/
COc1cc(CN2CCCC(CO)(Cc3cccc(Cl)c3)C2)cc2c1OCO2 (configuration not stated)	-44.5	-15.8[8 µM]	165	85.6
NCc1cccc(-n2cccn2)c1	-54.0	/	/	/
O=C(NCc1cccnc1)/C(=C\c1ccc(-c2ccc(Cl)c(Cl)c2)o1)S(=O)(=O)c1ccccc1	-59.2	/	/	/
COc1ccc([N+](=O)[O-])c(S(=O)(=O)c2ccc(Cl)cc2)n1	-45.3	/	/	/
O=C(Cc1csc(N2CCOCC2)n1)N/N=C/c1cccc(O)c1	-55.9	/	/	/
O=C(O)COc1ccc(/C=C2/SC(=S)N(Cc3ccccc3)C2=O)cc1	-71.6	/	/	/
Cc1ccccc1NC(=O)/C(C#N)=C\c1cc(C)n(-c2ccc(C(=O)O)cc2)c1C	-44.3	/	/	/
COc1ccc(OC)c(Nc2ccc(C(=O)O)cc2[N+](=O)[O-])c1	-42.4	/	/	/
Cc1nc([N+](=O)[O-])c(Br)n1CC(=O)c1ccc(Br)cc1	-64.1	/	/	/
NCC[C@H]1CC[C@@H](NC(=O)C2CCCCC2)[C@@H](CO)O1	-55.8	/	/	/
COc1ccc(OC)c(NC(=O)C2C(C(=O)O)C3(Cl)C(Cl)=C(Cl)C2(Cl)C3(Cl)Cl)c1 (configuration not stated)	-41.7	/	/	/
CC(C)[C@H](NC(=O)NCc1cccs1)C(=O)O	-85.4	/	/	/
CCN(c1ccccc1)S(=O)(=O)c1ccc(OC)c(NC(=O)Cc2ccc(F)cc2)c1	-40.3	/	/	/
O=C(COc1ccc(Cl)cc1)NCCCNC(=O)c1cccnc1	112.4*	-16.7	11.3	57.6
O=C(/C=C/c1cccs1)c1ccc(NC(=O)c2cccc(Br)c2)cc1	-47.6	/	/	/
Cc1nnc(NC(=O)CSc2ncc(-c3ccccc3)[nH]2)s1	-88.3	/	/	/
COCC(=O)Nc1ccc2c(c1)OC[C@@H](C)N(C(=O)c1ccccn1)C[C@@H](C)[C@@H](OC)CN(C)C2=O	-49.2	/	/	/
COc1ccc(N(C(=O)c2snc(C(N)=O)c2N)C(C(=O)NC2CCCC2)c2ccco2)c(OC)c1 (configuration not stated)	?	/	6.71	-29.6
CO[C@H]1CN(C)C(=O)c2cc(NC(=O)Nc3ccc(Cl)cc3)ccc2OC[C@H](C)NC[C@@H]1C	-42.7	/	/	/
C[C@H]1CN([C@@H](C)CO)C(=O)c2cc(/C=C/c3ccccc3)cnc2O[C@H]1CN(C)C(=O)CN(C)C	-53.1	/	/	/
COc1ccc(N2C(=O)CC2(/C=C/c2ccccc2OC)C(=O)NC2CCCC2)cc1 (configuration not stated)	-44.9	/	/	/
SMILES	PGC1a acetyl up	G6PC hep suppr	Hep PCK1 suppr	PGC1a hep suppr
S=c1nc[nH]c2c1cnn2Cc1ccccc1	-44.6	/	/	/
C[C@H]1CN([C@@H](C)CO)C(=O)c2cccc(NC(=O)c3ccncc3)c2O[C@H]1CN(C)C(=O)Nc1ccc2c(c1)OCO2	-42.1	/	/	/
CCCN(C)C[C@H]1Oc2cc(C#C[C@@H](C)O)ccc2S(=O)(=O)N([C@@H](C)CO)C[C@H]1C	-54.2	/	/	/
CC(C)n1c(N2CCN(CC(=O)NCc3cccs3)CC2)nc2ccccc21	/	35.0	26.3	68.2
O=C(CSc1c(Cl)cccc1Cl)NC1CCCc2ccccc21 (configuration not stated)	-42.6	/	/	/
C[C@@H]1CN([C@@H](C)CO)C(=O)c2c(c3ccccc3n2C)-c2ccccc2CO[C@@H]1CN(C)C(=O)Nc1ccc2c(c1)OCO2	81.0*	-2.9[23.5 µM]	25.5[23.5 µM]	34.2
COc1ccc(-c2c(-c3cc(OC)cc(OC)c3)n(C)c3ccc(-c4cnc(N)nc4)cc23)cc1	?	998.4	516	63.5
C#CC(=O)N(c1cccc(OC)c1)C(C(=O)NC1CCCC1)c1cccs1 (configuration not stated)	-93.0	/	/	/
C[C@H]1CN([C@@H](C)CO)C(=O)c2cc(-c3cncnc3)cnc2O[C@@H]1CN(C)C(=O)c1cccc(F)c1	-51.2	/	/	/
Cc1ccccc1NC(=O)CC1c2ccccc2CC(C)(C)N1C (configuration not stated)	-82.6	/	/	/
Cc1ccc(C(=O)N2CCN(c3ccc(NC(=O)c4ccc(Br)o4)cc3)CC2)cc1	?	-37.3	-21.3	62.6
COc1ccc(C(=O)C(CN2CCCC2)c2ccccc2)cc1 (configuration not stated)	166.8*	/	/	/
O=c1c2cn(Cc3ccc(F)cc3)c3ccc(F)cc3c-2nn1Cc1ccc(F)cc1	-45.5	/	/	/
O=C(Cc1ccccc1)Nc1ccc(NC(=O)c2cccs2)cc1	311.9*	42.6	3.32	42.1
COC(=O)[C@H](Cc1ccccc1)N(C)S(=O)(=O)c1cccc(S(=O)(=O)N(C)[C@@H](Cc2ccccc2)C(=O)OC)c1	?	-82.5	/	?
Cc1cc(C)cc(N(CC(=O)NC2CC3CCC2C3)S(C)(=O)=O)c1 (configuration not stated)	82.6*	/	/	/
NC(=S)N/N=C/c1cccc(O)c1O	75.9*	/	/	/
Cc1cc(=O)[nH]c(NN)n1	-50.2	/	/	/
COc1cc(C)c(CN2CCN(S(=O)(=O)c3ccc(Cl)s3)CC2)cc1OC	79.2*	66.3	91	?
OCC1(Cc2ccc(F)cc2F)CCCN(Cc2ccc(Cl)cc2)C1 (configuration not stated)	-46.1	/	/	/
CCOc1ccc(N(CC(=O)Nc2ccccc2OC)S(=O)(=O)c2ccccc2)cc1	-87.5	/	/	/
